# Out of some 220,000 compounds screened, about 630 (0.29%) were called active. The entries come from a sample that favours actives as a whole. Unmarked numbers belong to inactive results.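 Rule for the calls: active = activation above its plate's cutoff, the mean activation of the plate's test wells plus 3 SD (cut at about 12% in these data); inactive = the rest.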
# Target: Mucolipin-3 (Homo sapiens) (UniProt Q8TDD5)
# Assay: human TRPML3 channel agonists, primary screen, cell-based, HEK293 TRPML3-YFP, Fluo-8 calcium fluorescence, 3 µM (AID 1448);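 note: 0% = DMSO only wells and 100% = carbachol wells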
# Conditions: at 3 µM, stronger effect = higher value, 100% = the carbachol control signal
# Procedure, shortened: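 Test system: HEK293 cells stably carrying human TRPML3-YFP; Doses: single dose, 3 µM final nominal compound, 0.3% DMSO final; Schedule: dye loading 1 h 37 °C then 30 min ambient, 125 s read; Technique: Fluo-8 calcium fluorescence; Benchmarks: high control carbachol 87 µM, low control DMSO.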
# Sequence of Mucolipin-3 (Homo sapiens) (Q8TDD5 whole entry, looked up): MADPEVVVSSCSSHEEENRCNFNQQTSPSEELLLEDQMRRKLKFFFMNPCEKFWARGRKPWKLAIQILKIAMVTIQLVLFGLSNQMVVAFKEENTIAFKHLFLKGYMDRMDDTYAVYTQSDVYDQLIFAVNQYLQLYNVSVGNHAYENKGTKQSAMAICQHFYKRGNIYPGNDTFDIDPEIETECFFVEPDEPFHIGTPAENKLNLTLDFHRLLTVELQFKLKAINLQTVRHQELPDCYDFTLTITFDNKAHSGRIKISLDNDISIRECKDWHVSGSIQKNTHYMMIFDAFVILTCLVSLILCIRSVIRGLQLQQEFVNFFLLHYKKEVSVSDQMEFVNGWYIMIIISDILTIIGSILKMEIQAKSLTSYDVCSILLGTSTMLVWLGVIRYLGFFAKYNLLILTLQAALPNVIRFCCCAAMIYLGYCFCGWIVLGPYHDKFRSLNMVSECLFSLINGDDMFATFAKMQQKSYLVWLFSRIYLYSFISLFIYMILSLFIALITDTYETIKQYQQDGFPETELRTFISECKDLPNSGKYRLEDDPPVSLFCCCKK
row,Structure (SMILES),activation
1,CN1CCN(/N=C/c2ccc(-c3ccc([N+](=O)[O-])cc3)o2)CC1,4.1%
2,CC(C)n1c(CN2CCN(Cc3ccccc3)CC2)nc2ccccc21,0.13%
3,Cc1sc2nc(CC(N)=O)[nH]c(=O)c2c1-c1ccccc1,0.25%
4,CC(NC(=O)C(C)(C)C)C(c1cccs1)N1CCN(Cc2ccccc2)CC1 (stereo unspecified),-0.4%
5,Cn1c(SCC(=O)c2ccc(F)cc2)nnc1-c1ccccn1,-0.33%
6,COc1ccc(S(=O)(=O)N2CCCC2)c(C)c1C,13.3% (active)
7,COC(=O)CCC(=O)N1CCCC(CO)(Cc2ccccc2)C1 (stereo unspecified),0.26%
8,Cc1ccc(NC(=O)CN(C)CC(=O)Nc2cccc(F)c2)cc1[N+](=O)[O-],4.13%
9,CN(CC(=O)Nc1cccc(F)c1)CC(=O)Nc1cccc([N+](=O)[O-])c1,26.9% (active)
10,CC1=CC(C)(C)N(C(=O)CSc2nccn2C)c2cc(C)ccc21,-1.12%
11,c1ccc2c(CSCc3nc4ccccc4[nH]3)cccc2c1,0.61%
12,CCC(C)(C)c1ccc(OCC(=O)N(C)C)c(C(C)(C)CC)c1,0.49%
13,O=C(COC(=O)CC1CC2CCC1C2)NC(=O)NC1CCCC1 (stereo unspecified),0%
14,COc1ccc(N2C(=O)c3cccc4cccc(c34)C2=O)nn1,-0.51%
15,Cc1ccccc1-n1nc(C)c2c1N=C1C(Cl)=CC(Cl)=CN1C2c1ccc(C(=O)O)cc1 (stereo unspecified),0.62%
16,Cc1ccc(F)cc1NC(=O)N1CCCN(c2ccc(C(F)(F)F)cn2)CC1,2.2%
17,CC1=C(C)CC2C(=O)N(c3cccc4ccccc34)C(=O)C2C1 (stereo unspecified),0.86%
18,NS(=O)(=O)c1ccc(NC(=O)COC(=O)c2c3c(nc4ccccc24)/C(=C\c2ccc4c(c2)OCO4)CCC3)cc1,24% (active)
19,COCCCNC(=S)NC(=O)c1ccccc1,0.01%
20,O=C(CSc1nc2ccc(Nc3nc(N4CCOCC4)nc(N4CCOCC4)n3)cc2s1)NCc1ccco1,0.56%
21,Cn1ccc(NC(=O)Nc2ccc(Cl)cc2)n1,1.03%
22,COc1ccc(F)cc1S(=O)(=O)N1CCCCC1,0.95%
23,CC(C)C(=O)Nc1cccc(NC(=S)NC(=O)C(c2ccccc2)c2ccccc2)c1,1.07%
24,O=C(O)C(c1ccccc1)C1(O)CCCCC1 (stereo unspecified),1.12%

row,Structure (SMILES),activation
1,CCOC(=O)CC1C(=O)NCCN1c1nc2c(C)cccn2c(=O)c1/C=C1\SC(=S)N(C(C)CC)C1=O (stereo unspecified),11.9% (active)
2,CCOc1ccc(S(=O)(=O)N2CCCCCC2)c2ccccc12,101% (active)
3,CC1=CC(C)(C)N(C(=O)CSc2nnc(-c3ccccc3)o2)c2ccc(C)cc21,23.2% (active)
4,CC(CC(=O)C1C(C)C=CCC1(C)C)NNC(N)=O (stereo unspecified),0.6%
5,CCN(CC)c1ccc2cc(C(=O)O)c(=O)oc2c1,0.92%
6,CCN(CC)S(=O)(=O)c1cc([N+](=O)[O-])ccc1N=Nc1c(O)n(C)c2ccccc12,0.98%
7,CCOc1cc(/C=C(\C#N)c2nc(-c3cccs3)c(NC(C)=O)s2)ccc1O,9.68%
8,Cc1nonc1C1CCCN1Cc1nc(-c2ccc(F)cc2F)oc1C (stereo unspecified),0.58%
9,Cc1cc2c(cc1C)N(C(=O)CN1C(=O)c3ccccc3C1=O)C(C)(C)c1ssc(=S)c1-2,81.4% (active)
10,CC(=O)OC(C)C[N+](C)(C)C (stereo unspecified),78.4% (active)
11,CCc1ccc2ncc(C(=O)c3ccccc3)c(N3CCOCC3)c2c1,-0.05%
12,O=C(CSc1nnc2n1CCCN2)c1ccccc1,0.51%
13,O=C(NC(CC(=O)N1CCN(c2ccccc2)CC1)c1ccccc1)c1ccccc1Cl (stereo unspecified),-0.24%
14,CN(CCc1ccccn1)S(=O)(=O)c1ccc2c3c(cccc13)C(=O)N2,0.24%
15,Cc1cc(NC(=O)CCC(=O)N(CC(=O)NCC2CCCO2)c2ccccc2C)no1 (stereo unspecified),-0.47%
16,COC(=O)c1ccccc1N=Nc1c(C)[nH][nH]c1=O,0.25%
17,COc1ccc(C[C@H]2CN3C(=NC[C@H]3C)N2CCNC(=O)CCC2CCCCC2)cc1,0.4%
18,CCOc1cc(/C=C2/C(=N)N3OC(C)=CC3=NC2=O)ccc1OC,0.9%
19,COc1cc2nc(CN(C)Cc3ccc(F)cc3)[nH]c(=O)c2cc1OC,0.67%
20,Cc1cc(C)cc(C(=O)NCC(=O)OCC(=O)N2CCCCC2)c1,0.67%
21,O=S(=O)(Nc1cc(S(=O)(=O)N2CCOCC2)ccc1N1CCCC1)c1cccs1,-0.45%
22,Cc1ccc(O)c(NC(=S)NC(=O)COc2ccc(Br)cc2)c1,20.5% (active)
23,Cc1onc(-c2ccccc2)c1C(=O)NNC(=S)NC(=O)c1ccc(F)cc1,1.79%
24,Cc1cccc(C)c1N1CCN(S(=O)(=O)N2CCCCC2)CC1,57.5% (active)

row,Structure (SMILES),activation
1,C/C(=N\Nc1nc(N2CCOCC2)nc(N2CCOCC2)n1)c1ccc([N+](=O)[O-])cc1,0.78%
2,O=S(=O)(N1CCCCC1)N1CCNCC1,0.7%
3,CC(C)(C)OC(=O)N1CCC(NC(=O)c2[nH]cnc2C(=O)N[C@@H](Cc2ccccc2)C(=O)OCc2ccccc2)CC1,0.25%
4,O=C(Nc1nc2ccc([N+](=O)[O-])cc2s1)c1ccncc1,1.14%
5,Cc1ccc(OCC(=O)Nc2ccccc2Sc2ccc(Cl)cc2)c([N+](=O)[O-])n1,0.1%
6,CCOCC(=O)Nc1ncc(S(=O)(=O)c2ccc([N+](=O)[O-])cc2)s1,2.38%
7,Cc1sc2ncnc(Sc3nc4ccccc4s3)c2c1C,0.98%
8,Cc1ccc(N2C(=O)C3CC3C2=O)cc1 (stereo unspecified),0.72%
9,O=C(CSc1nncn1-c1cccnc1)N1CCOCC1,0.63%
10,CCC(C(=O)OCC(=O)Nc1ccc(C(=O)Nc2ccc(OC)cc2)cc1)c1ccccc1 (stereo unspecified),1.2%
11,CCCC(=O)Nc1cccc(NC(=S)NC(=O)C(C)Oc2ccc(Cl)cc2Cl)c1 (stereo unspecified),0.1%
12,CCOC(=O)N1CCN(C(=O)CN(c2ccc(C)c(C)c2)S(=O)(=O)c2ccccc2)CC1,0.07%
13,CC(C[N+](C)(C)C)OC(N)=O (stereo unspecified),3.52%
14,Cc1ccc(O)c(NC(=O)COc2cc(C)ccc2C)c1,0.83%
15,O=C(c1nnc(-c2ccc(Cl)cc2)o1)C1CCCC1,0.06%
16,CCCCCCCCCCOC(=O)C[N+](C)(C)CC1CCCCC1O (stereo unspecified),-0.99%
17,COc1ccc(C2(CNC(=O)C(c3ccccc3)c3ccccc3)CCOCC2)cc1OC,0%
18,COc1cccc(CC(=O)N2CCCC(CCC(=O)N3CCN(c4ccccn4)CC3)C2)c1 (stereo unspecified),2.9%
19,Cn1cccc1/C=N/NC(=O)c1ccc(OC(F)(F)C(F)F)cc1,0.29%
20,COc1ccccc1Cn1c(C)nnc1-c1cnn(C)c1N,-0.66%
21,COc1ccc(Cl)cc1N(CC(=O)N1CCCCC1)S(C)(=O)=O,56.7% (active)
22,O=S(=O)(c1cccc2nonc12)N1CCN(c2cccc(Cl)c2)CC1,0.52%
23,Cc1cccc(NC(=O)CN2C(=O)c3ccccc3C2=O)c1C,1.15%
24,Oc1ccc2ccc3cccc[n+]3c2c1,14.6% (active)

row,Structure (SMILES),activation
1,Cc1cs/c(=N\N=C\c2ccc(O)cc2)n1Cc1ccco1,-0.12%
2,CCOc1ccc(Br)cc1S(=O)(=O)Nc1ccc(C(=O)OC(C)C(=O)N(C)c2ccccc2)cc1 (stereo unspecified),0.82%
3,Cc1ccnc(NC(=O)c2ccc(Cl)c([N+](=O)[O-])c2)c1,0.05%
4,COc1cc(OC)c(-n2c(C)cc(C=O)c2C)cc1Cl,-0.32%
5,CCCc1nnc(SCC(=O)N2C(C)CCCC2C)n1CC (stereo unspecified),20.2% (active)
6,CCn1c(SCC(=O)Nc2nccs2)nnc1-c1ccco1,0.4%
7,CC(=O)c1ccc(-c2ccc(Cn3c(C)nc4cc(N)c(C)nc43)cc2)cc1,0.69%
8,Cc1ccc(CN(C)CC(=O)Nc2cccc([N+](=O)[O-])c2)o1,-0.52%
9,COc1ccc(CNC(=O)CN(Cc2ccc(Cl)cc2)S(C)(=O)=O)cc1,0.83%
10,COc1ccc(C(=O)NC(=S)NNC(=O)c2c(-c3ccccc3)noc2C)cc1,31.2% (active)
11,COc1ccc(S(=O)(=O)N2CCOCC2)c(C)c1C,0.66%
12,CC(C)CCC(C)NC(=O)c1ccc2nccnc2c1 (stereo unspecified),-0.61%
13,O=S(=O)(Nc1ccccc1N1CCOCC1)c1ccc(Cl)s1,98.9% (active)
14,CCC(C(=O)Nc1ccc2c(c1)OCCO2)c1ccccc1 (stereo unspecified),-0.06%
15,O=C(CC(=O)Nc1ccc(Cl)c(Cl)c1)N/N=C/c1ccc(O)cc1,0.24%
16,COc1ccc(N2C(=O)/C(=C\c3ccco3)N=C2SCC(N)=O)cc1Cl,0.09%
17,O=C(CN1CCN(C(=S)NC2CCCC2)CC1)Nc1ccc(Oc2ccccc2)cc1,3.02%
18,CC1CCCC(NC(=O)COC(=O)[C@@H]2CC(O)CN2S(=O)(=O)c2ccc3c(c2)OCCO3)C1C (stereo partly specified),0.86%
19,O=C(NC(Nc1nc2ccc([N+](=O)[O-])cc2s1)(C(F)(F)F)C(F)(F)F)c1ccccc1,13% (active)
20,CCn1c(CSc2ncccn2)nnc1SCC(=O)N1c2ccccc2CC1C (stereo unspecified),-0.71%
21,CCOc1ccc(Br)cc1S(=O)(=O)N1CCC(C(=O)O)CC1,1.07%
22,CCC(C)NC(=O)c1ccc(N2CCC3(CC2)OCCO3)c([N+](=O)[O-])c1 (stereo unspecified),-0.07%
23,COc1ccc(N(CCC#N)S(=O)(=O)c2ccc(Cl)cc2)cc1,11.9% (active)
24,COc1cc(/C=C(\C#N)c2nc3c(s2)CC(C)CC3)ccc1O (stereo unspecified),12.4% (active)
